Test results reported in ChEMBL document CHEMBL1147789, “The search for novel TRPV1-antagonists: from carboxamides to benzimidazoles and indazolones” (Bioorg Med Chem Lett, 2006).

Columns and labels:
[1] = target: T1, Transient receptor potential cation channel subfamily V member 1 (Homo sapiens, UniProt Q8NER1); assay: Antagonist activity against capsaicin-induced intracellular calcium ion increase in CHO cells expressing human TRPV1 in FLIPR assay; type: functional, cell-based
[2] = Clearance in rat at 1 mg/kg, iv; type: ADME, organism-based; design: dose 1 mg/kg, route intravenous; conditions: in vivo
[3] = Volume of distribution in rat at 1 mg/kg, iv; type: ADME, organism-based; design: dose 1 mg/kg, route intravenous; conditions: in vivo, read-out: Vdss
[4] = target: T2, Transient receptor potential cation channel subfamily V member 1 (Rattus norvegicus, UniProt O35433); assay: Activity at rat TRPV1 as inhibition of pH 5.5-induced currents in CHO cells
T2 sequence (O35433 whole entry): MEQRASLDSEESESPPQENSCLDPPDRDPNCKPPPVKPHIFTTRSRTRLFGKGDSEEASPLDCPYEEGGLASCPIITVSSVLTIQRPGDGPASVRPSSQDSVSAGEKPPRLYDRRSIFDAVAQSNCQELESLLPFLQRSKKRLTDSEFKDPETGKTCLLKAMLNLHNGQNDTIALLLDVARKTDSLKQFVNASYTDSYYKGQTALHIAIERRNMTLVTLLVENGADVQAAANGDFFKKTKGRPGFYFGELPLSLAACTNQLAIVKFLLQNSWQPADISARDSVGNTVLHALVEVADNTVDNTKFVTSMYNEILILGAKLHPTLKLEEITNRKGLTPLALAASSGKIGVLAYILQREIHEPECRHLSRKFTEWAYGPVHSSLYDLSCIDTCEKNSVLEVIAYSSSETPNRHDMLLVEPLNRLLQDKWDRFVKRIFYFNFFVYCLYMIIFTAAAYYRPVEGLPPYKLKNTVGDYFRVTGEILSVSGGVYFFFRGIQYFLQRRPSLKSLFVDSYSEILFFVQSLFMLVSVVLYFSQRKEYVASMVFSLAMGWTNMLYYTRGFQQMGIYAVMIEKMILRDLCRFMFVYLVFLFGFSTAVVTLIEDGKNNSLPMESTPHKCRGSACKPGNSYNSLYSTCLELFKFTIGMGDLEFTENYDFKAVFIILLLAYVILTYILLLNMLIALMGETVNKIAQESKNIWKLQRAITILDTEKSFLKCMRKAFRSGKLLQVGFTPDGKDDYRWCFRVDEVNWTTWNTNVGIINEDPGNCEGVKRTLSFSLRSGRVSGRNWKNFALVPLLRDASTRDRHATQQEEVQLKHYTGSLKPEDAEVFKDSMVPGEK

[5] = Systemic AUC in rat at 5 mg/kg, po; type: ADME, organism-based; design: dose 5 mg/kg, route oral; conditions: in vivo
Summary of the method: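 Oral dose of 5 mpk; AUC taken from systemic blood levels.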

[6] = target: T1, Transient receptor potential cation channel subfamily V member 1; assay: Inhibition of acidic pH 5.5-stimulated current in CHO cells expressing human TRPV1 receptor by patch clamp; type: functional, cell-based
[7] = target: Transient receptor potential cation channel subfamily V member 1 (Rattus norvegicus) (UniProt O35433); assay: Decrease in carrageenan-induced thermal hyperalgesia in rat at 30 mg/kg, po; type: functional, organism-based; design: dose 30 mg/kg; scale not given: the % may be the effect or the level left
Sequence of Transient receptor potential cation channel subfamily V member 1 (Rattus norvegicus) (O35433 whole entry): as above
Summary of the method: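 Rats received 0.1 mL intraplantar carrageenan, or saline for the uninflamed group, in the right hind limb. Two hours later they were dosed orally at 30 mpk. After 1 h, thermal withdrawal was retested three times on each hind paw (Hargreaves). Saline response was set as 0% hyperalgesia and carrageenan response as 100%.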

[8] = Half life in rat at 1 mg/kg, iv; type: ADME, organism-based; design: dose 1 mg/kg, route intravenous; conditions: in vivo
[9] = target: T2, Transient receptor potential cation channel subfamily V member 1; assay: Activity against capsaicin-induced […] in CHO cells expressing rat TRPV1 assessed by patch clamp; type: functional, cell-based
Summary of the method: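 Whole-cell patch clamp on cells expressing rat TRPV1, stimulated with 500 nM capsaicin; IC50 for inhibition of the evoked response.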

[10] = AUC in hepatic portal vein of rat at 5 mg/kg, po; type: ADME, organism-based, Plasma; design: dose 5 mg/kg, route oral
[11] = target: T1, Transient receptor potential cation channel subfamily V member 1; assay: Inhibition of acidic pH 5.5-stimulated current in CHO cells expressing human TRPV1 receptor at 100 nM by patch clamp; type: functional, cell-based

T1 sequence (Q8NER1 whole entry): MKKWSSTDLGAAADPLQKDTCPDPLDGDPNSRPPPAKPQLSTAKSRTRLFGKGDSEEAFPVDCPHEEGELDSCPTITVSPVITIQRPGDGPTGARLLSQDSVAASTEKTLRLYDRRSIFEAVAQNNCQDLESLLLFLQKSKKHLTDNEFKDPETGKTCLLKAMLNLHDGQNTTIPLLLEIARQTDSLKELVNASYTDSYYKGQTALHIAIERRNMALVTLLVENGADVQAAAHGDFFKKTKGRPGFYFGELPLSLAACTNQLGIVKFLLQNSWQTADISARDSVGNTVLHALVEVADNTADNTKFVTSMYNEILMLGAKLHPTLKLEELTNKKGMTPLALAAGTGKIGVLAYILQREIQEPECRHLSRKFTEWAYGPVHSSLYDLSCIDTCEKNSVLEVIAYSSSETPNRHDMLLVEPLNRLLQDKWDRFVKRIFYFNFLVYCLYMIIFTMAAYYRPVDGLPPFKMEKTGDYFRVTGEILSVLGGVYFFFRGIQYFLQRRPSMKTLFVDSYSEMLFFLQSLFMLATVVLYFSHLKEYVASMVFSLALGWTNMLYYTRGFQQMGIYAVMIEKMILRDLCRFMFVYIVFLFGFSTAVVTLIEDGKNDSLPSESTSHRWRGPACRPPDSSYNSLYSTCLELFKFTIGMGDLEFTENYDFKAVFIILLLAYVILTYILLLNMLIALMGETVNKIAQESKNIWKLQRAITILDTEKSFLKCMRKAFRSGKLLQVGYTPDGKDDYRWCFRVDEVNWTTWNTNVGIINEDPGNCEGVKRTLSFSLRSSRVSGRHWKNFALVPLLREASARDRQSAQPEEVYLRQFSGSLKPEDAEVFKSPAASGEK

IC50 [1]	Compound	other results
340 nM	O=c1c2ccccc2[nH]n1-c1ccc(C(F)(F)F)cc1	–
320 nM	Fc1ccc(-c2nc3cc(-c4ncccc4C(F)(F)F)ccc3[nH]2)cc1	–
180 nM	Cc1cccnc1-c1ccc2c(=O)n(-c3ccc(C(F)(F)F)cc3)[nH]c2c1	–
224 nM	CC(C)(C)c1ccc(-c2nc3cc(-c4ncccc4C(F)(F)F)ccc3[nH]2)cc1	–
470 nM	CC(C)(C)c1ccc(C(=O)Nc2ccc(-c3ncccc3C(F)(F)F)cc2)cc1	–
170 nM	Cc1ccc(-c2nc3cc(-c4ncccc4C(F)(F)F)ccc3[nH]2)cc1	–
640 nM	Cc1cccnc1-c1ccc(NC(=O)c2cccc(C(F)(F)F)c2)cc1	–
290 nM	Oc1c2c(nn1-c1ccc(C(F)(F)F)cc1)NC(c1ncccc1C(F)(F)F)CC2 (stereo not drawn)	–
1100 nM	Cc1ccc(C(=O)Nc2ccc(-c3ncccc3C(F)(F)F)cc2)cc1	–
35 nM	O=c1c2ccc(-c3ncccc3C(F)(F)F)cc2[nH]n1-c1ccc(C(F)(F)F)cc1	clearance [2]: 8 mL/min/kg; Vd [3]: 2 L/kg; IC50 [4]: 65 nM; AUC [5]: 3 µM·h; IC50 [6]: 4 nM; Activity [7]: 50%; half-life [8]: 3.6 h; IC50 [9]: 220 nM; AUC [10]: 6.2 µM·h
2400 nM	O=C(Nc1ccc(-c2ncccc2C(F)(F)F)cc1)c1ccccc1	–
1500 nM	O=C(Nc1ccc(-c2ccccn2)cc1)c1ccc(C(F)(F)F)cc1	–
370 nM	O=c1c2cc(-c3ncccc3C(F)(F)F)ccc2[nH]n1-c1ccc(C(F)(F)F)cc1	–
160 nM	Cc1cccnc1-c1ccc(NC(=O)c2ccc(C(F)(F)F)cc2)cc1	–
24 nM	O=C(Nc1ccc(-c2ncccc2C(F)(F)F)cc1)c1ccc(C(F)(F)F)cc1	AUC [5]: 0.04 µM·h; IC50 [6]: 33 nM; AUC [10]: 0.08 µM·h
270 nM	Cc1cccnc1-c1ccc2c(=O)n(-c3ccc(C(F)(F)F)cc3)[nH]c2n1	–
170 nM	COc1ccccc1-c1ccc2c(=O)n(-c3ccc(C(F)(F)F)cc3)[nH]c2c1	–
22 nM	FC(F)(F)c1ccc(-c2nc3cc(-c4ncccc4C(F)(F)F)ccc3[nH]2)cc1	AUC [5]: 1.25 µM·h; inhibition [11]: 95%; AUC [10]: 1.48 µM·h
